A selection: hits, their analogues and other compounds. The true share with any hit is near 1.4%.
UBC9 SUMO inh = SUMOylation inhibition; P63279; HTRF SUMOylation assay, SAE1/SAE2 + UBC9, in vitro; inhibition, % at 35 µM; 290,000 compounds, 0.36% hits; AID 2006; in the data active = inhibition above about 50%, passing the limit was not always enough
UCH37 inh = blocks the human deubiquitinase UCH37; Q9Y5K5; purified proteasome/UCH37, Ub-AMC cleavage fluorescence; inhibition, % (no concentration beside the values); 330,000 compounds, 0.33% hits;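 active = mean inhibition over replicate wells above about 20%, limit read from the data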;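 note: 0% = compound-free wells with enzyme and 100% = wells lacking proteasome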
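System: Proteasome-associated human UCH37 deubiquitinase; Input: 0.15 nM proteasome in added enzyme buffer; Also added: Ub-AMC substrate from 1 µM stock; Incubation: 30 min compound-proteasome preincubation then 25 min substrate reaction, room temperature; Detection: fluorescence, ex 355 nm, em 460 nm; Read-out: % inhibition of Ub-AMC cleavage fluorescence; Benchmarks: no-proteasome and no-compound wells.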
CTSL1 counter = cathepsin L1 inhibition, PFM18AAP counter-screen. inhibition, % at 5.96 µM. recombinant F. hepatica cathepsin L1, Z-Leu-Arg-MCA fluorescence. AID 1906. 300,000 compounds, 0.49% hits;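 active = inhibition above the mean of all tested compounds plus 3 SD, set per screening campaign, cut at about 17% in these data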;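 note: 0% = plate median of test compound wells and 100% = 1 µM Z-Phe-Ala-diazomethylketone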
Neddyl block = blocks human cullin neddylation | P61081+Q13564 | TR-FRET cullin neddylation, biochemical | inhibition, % at 25 µM | 360,000 compounds, 0.58% hits; in the data active = inhibition above about 36%
Target sequence (P61081 whole entry, looked up): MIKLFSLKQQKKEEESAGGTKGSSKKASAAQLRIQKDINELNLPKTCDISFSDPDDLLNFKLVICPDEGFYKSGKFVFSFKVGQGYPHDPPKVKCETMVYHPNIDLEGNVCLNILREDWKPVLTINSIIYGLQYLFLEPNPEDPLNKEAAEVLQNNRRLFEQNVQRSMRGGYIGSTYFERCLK
Target sequence (Q13564 whole entry, looked up): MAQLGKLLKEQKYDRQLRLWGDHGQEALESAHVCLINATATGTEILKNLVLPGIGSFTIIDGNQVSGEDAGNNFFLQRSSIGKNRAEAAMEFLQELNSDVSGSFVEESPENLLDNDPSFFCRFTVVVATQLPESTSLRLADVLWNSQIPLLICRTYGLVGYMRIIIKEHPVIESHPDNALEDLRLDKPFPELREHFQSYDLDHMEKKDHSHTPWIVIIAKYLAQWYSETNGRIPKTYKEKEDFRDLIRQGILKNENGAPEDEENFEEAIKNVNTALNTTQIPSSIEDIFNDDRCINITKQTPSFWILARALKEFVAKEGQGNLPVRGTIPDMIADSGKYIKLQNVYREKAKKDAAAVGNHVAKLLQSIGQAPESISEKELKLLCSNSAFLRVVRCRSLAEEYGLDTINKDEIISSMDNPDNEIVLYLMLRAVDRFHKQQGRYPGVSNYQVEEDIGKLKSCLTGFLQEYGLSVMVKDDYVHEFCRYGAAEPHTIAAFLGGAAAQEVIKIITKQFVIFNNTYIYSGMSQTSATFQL
* hit, by the source's call; ? = inconclusive; / = no result shown.

SMILES | UBC9 SUMO inh | UCH37 inh | CTSL1 counter | Neddyl block
NS(=O)(=O)c1cc(C(=O)NC2CCSc3ccccc32)ccc1Cl (stereo not given) | 73* | / | 3 | -6
COc1ccc(NC(=S)Nc2cccc3cnccc23)cc1 | 94* | 2 | -3 | -19
N=c1c(C(=O)NCc2ccco2)cc2c(=O)n3ccccc3nc2n1Cc1ccccc1 | 50 | -109 | 0 | /
CC(NC(=O)/C(C#N)=C/c1ccco1)c1ccccc1 (stereo not given) | -14 | 12 | 36* | -20
CC(=O)c1cc(NC(=O)c2ccc(C)cc2)c(=O)oc1C | 8 | 6 | 10 | -15
NS(=O)(=O)c1ccc(Oc2ccc(S(N)(=O)=O)cc2)cc1 | 10 | 2 | 17* | -7
Cc1cc2[nH]c(=S)[nH]c2cc1C | 15 | -1 | 0 | -3
CCOC(=O)c1ccc(NC2=CC(=O)C(=O)c3ccccc32)cc1 | 27 | 5 | 1 | -26
CC(=O)Nc1ccc(S(=O)(=O)Nc2nc3ccccc3nc2Nc2ccccc2)cc1 | -1 | -5 | 5 | /
Nc1ccc2c(c1)C(=O)c1ccccc1C2=O | / | 1 | -5 | -30
Cc1ccn2cc(CCNS(=O)(=O)c3ccc([N+](=O)[O-])cc3)nc2c1 | -1 | 6 | -3 | -29
COc1ccccc1C=NNc1cc(C)nc(-n2nc(C)cc2C)n1 | / | -42 | / | /
N#CC(Cn1c[n+](NC(=O)Nc2ccccc2)cn1)=NO | / | 1 | / | /
CC1CCC2(CC1)NC(=O)N(NC(=O)CCl)C2=O (stereo not given) | 12 | 3 | 17* | 2
COc1ccc(S(=O)(=O)n2nc(OC(=O)c3c(-c4ccccc4Cl)noc3C)cc2N)cc1 | 4 | 1 | 18* | 2
C[C@@H]1CN(c2c(F)c(F)c3c(=O)c(C(=O)O)cn(C4CC4)c3c2F)C[C@H](C)N1 | 13 | -61 | / | 46*
Cc1cnc(NC(=O)c2ccc(-c3ccc([N+](=O)[O-])cc3)o2)s1 | / | 2 | / | -10
CC(=O)n1cc(/C=N/NC(N)=S)c2ccccc21 | 7 | / | 95* | -18
Cc1ccc(C23CC4CC(CC(NC(=O)NC(C)(C)CO)(C4)C2)C3)cc1 | -21 | 3 | -2 | -2
COc1cc(C=NN2CCN(c3ccccc3OC)CC2)ccc1OC(C)=O | / | -1 | / | /
COc1cc2c(cc1NC(=O)COC(=O)CNC(=O)c1ccccc1)oc1ccccc12 | 8 | -11 | 24* | 25
COc1ccc(C(=O)CCS(=O)(=O)c2ccc(F)cc2)cc1OC | 2 | / | -21 | 10
Cc1ccc(/C=C/C2=NN(C)C(=O)CC2)cc1 | 15 | 21* | 0 | -21
COc1cc([N+](=O)[O-])cc(C=NNC(=O)C(C)Nc2ccccc2C)c1O (stereo not given) | / | 20* | / | /
Cc1ccc(C(=O)CCS(=O)(=O)c2ccc(F)cc2)cc1 | 16 | 1 | 30* | -4
SMILES | UBC9 SUMO inh | UCH37 inh | CTSL1 counter | Neddyl block
O=C(N[C@@H](Cc1ccccc1)C(=O)CCl)OCc1ccccc1 | / | 6 | 69* | -20
NC(=O)CC(NC(=O)Cc1cccc2ccccc12)c1ccc(NC2CCCCCC2)c([N+](=O)[O-])c1 (stereo not given) | 61* | 1 | 1 | -36
Cc1ccc(C(=O)NN=Cc2cccc(OC(=O)/C=C/c3ccco3)c2)cn1 | / | 2 | / | /
O=C(CNc1ccc(F)cc1)NN=C1CCc2ccccc21 | / | 4 | / | /
COC(=O)C(C)N(C#N)c1nc(NC(C)C)nc(SC)n1 (stereo not given) | 21 | 4 | 32* | -7
COc1ccc(C(=O)N[C@H](C(=O)NCc2ccco2)C(C)C)cc1 | 21 | 2 | 19* | 7
Oc1ccc(N=Cc2ccc(O)c(O)c2)cc1 | ? | 10 | 46* | -19
CCOC(=O)c1c(C)nc2c(c1-c1ccccc1)C(=O)c1ccccc1-2 | -15 | 3 | 4 | -45
Cc1sc2ncnc(NN=Cc3ccccc3O)c2c1C | / | -6 | / | /
Nc1c(C(=O)N/N=C/c2cccnc2)oc2nc(-c3ccco3)cc(-c3ccco3)c12 | 95* | / | 0 | 8
Oc1oc(-c2ccccc2Br)nc1C=Nc1ccccn1 | / | 8 | / | /
Oc1c(Br)cc(Br)cc1/C=N/NC(=S)N[C@H]1CC2C=CC1C2 (stereo not given in full) | 58* | / | -2 | /
Cc1ccccc1CCNC(=O)c1cc(C2CC2)nc2c1cnn2C(C)C | / | -10 | / | /
COc1ccc(S(=O)(=O)Nc2cc(SCC(=O)O)c(O)c3ccccc23)cc1 | 57* | 16 | -2 | -40
O=C(NN=C1CCN(Cc2ccccc2)CC1)c1cc2ccccc2cc1O | 87* | 1 | 7 | 15
COc1ccc(C(=NOC(C)=O)c2nccc3cc(OC)c(OC)cc23)cc1OC | / | 7 | / | /
CCOc1cc(/C=C/C(=O)NCCc2ccc(S(N)(=O)=O)cc2)ccc1OCC(C)C | -1 | -9 | 19* | 16
O=C(NCCO)c1ccc2c3n(nc2c1)-c1ccc(Cl)cc1CO3 | 21 | 2 | 8 | 16
COc1ccc(NC(=O)c2ccc3c(c2)NC(=O)CS3)cc1 | / | -1 | / | 6

High-throughput results from PubChem.
